ChEMBL document CHEMBL1145922, “1,2-benzisoxazole phosphorodiamidates as novel anticancer prodrugs requiring bioreductive activation” (J Med Chem, 2003)

Legend:
Type in all cases: functional
Rattus norvegicus [1] = species on record: Rattus norvegicus; test: Tested for formation of compound upon incubation of compound 15 for 30 minutes with rat liver microsomal fractions in oxic condition in the presence of NADPH
Summary of the method: (§1)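 Phenobarbital-induced rat liver S-9, microsomal or cytosolic fraction with 5 mM cofactor (NADPH, NADH, benzaldehyde or 2-hydroxypyrimidine) or none. Substrate 2.5 mM final, added from methanol/water 50:50. Hypoxic vials purged with nitrogen 15–20 min. 30 min at 37 °C, quenched with ice-cold methanol. Ketone metabolite by HPLC at 254 nm as percent of equimolar substrate.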

Rattus norvegicus [2] = species on record: Rattus norvegicus; test: Tested for formation of compound upon incubation of compound 15 for 30 minutes with rat liver subcellular fractions in hypoxic condition in the absence of cofactor; summary of the method: as §1
Rattus norvegicus [3] = species on record: Rattus norvegicus; test: Tested for formation of compound upon incubation of compound 15 for 30 minutes with rat liver cystolic fractions in oxic condition in the presence of NADPH; summary of the method: as §1
Rattus norvegicus [4] = species on record: Rattus norvegicus; test: Percent inhibition of formation of compound upon incubation of 15 with phenobarbit-induced rat liver microsomal fraction in oxic condition in presence of pCMBA at a concentration of 2 mM
Summary of the method: (§2)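 Phenobarbital-induced rat liver microsomes; inhibitors SKF-525A (in methanol) or pCMBA (in DMF) at 0–4 mM final. pCMBA preincubated 30 min before NADPH; SKF-525A incubated 15 min with microsomes and NADPH. Hypoxic samples nitrogen-purged. Substrate 2.5 mM added, 30 min at 37 °C. Ketone metabolite by HPLC at 254 nm as percent of substrate; % inhibition relative to no inhibitor. Mean of two experiments.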

Rattus norvegicus [5] = species on record: Rattus norvegicus; test: Percent formation of compound upon incubation of 15 with phenobarbit-induced rat liver microsomal fraction in hypoxic condition in presence of pCMBA at a concentration of 0 mM; summary of the method: as §2
Rattus norvegicus [6] = species on record: Rattus norvegicus; test: Tested for formation of compound upon incubation of compound 15 for 30 minutes with rat liver microsomal fractions in hypoxic condition in the presence of NADPH; summary of the method: as §1
Rattus norvegicus [7] = species on record: Rattus norvegicus; test: Percent inhibition of formation of compound upon incubation of 15 with phenobarbit-induced rat liver microsomal fraction in oxic condition in presence of pCMBA at a concentration of 4 mM; summary of the method: as §2
Rattus norvegicus [8] = species on record: Rattus norvegicus; test: Percent formation of compound upon incubation of 15 for 60 minutes with rat P450 reductase microsomes in hypoxic condition in presence of NADPAH
Summary of the method: (§3)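 Human or rat P450 reductase microsomes at 1 mg/mL protein, substrate 0.25 mM and cofactor 0.5 mM; pCMBA 2 mM where stated. Anaerobic samples purged with nitrogen 15–20 min in septum-sealed vials. 60 min at 37 °C, stopped with ice-cold methanol. Ketone metabolite quantified by HPLC (C-18, methanol/water 50:50, UV 254 nm) as percent of equimolar substrate. Mean of two experiments.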

Rattus norvegicus [9] = species on record: Rattus norvegicus; test: Percent inhibition of formation of compound upon incubation of 15 with phenobarbit-induced rat liver microsomal fraction in hypoxic condition in presence of pCMBA at a concentration of 4 mM; summary of the method: as §2
Rattus norvegicus [10] = species on record: Rattus norvegicus; test: Tested for formation of compound upon incubation of compound 15 for 30 minutes with rat liver cystolic fractions in hypoxic condition in the absence of cofactor; summary of the method: as §1
Rattus norvegicus [11] = species on record: Rattus norvegicus; test: Percent formation of compound upon incubation of 15 with phenobarbit-induced rat liver microsomal fraction in hypoxic condition in presence of pCMBA at a concentration of 4 mM; summary of the method: as §2
Rattus norvegicus [12] = species on record: Rattus norvegicus; test: Tested for formation of compound upon incubation of compound 15 for 30 minutes with uninduced rat liver S-9 fractions in oxic condition in the absence of cofactor
Summary of the method: (§4)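 Uninduced rat liver S-9 (22.5 mg/mL protein, 2 mL) with 5 mM NADPH or no cofactor, substrate 2.5 mM final; hypoxic samples nitrogen-purged 15–20 min in septum-sealed vials, else aerobic; 30 min at 37 °C. Methanol quench, centrifugation, C-18 HPLC with UV 254 nm; metabolite as percent of equimolar substrate. NADPH runs three experiments, no-cofactor runs two.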

Rattus norvegicus [13] = species on record: Rattus norvegicus; test: Tested for formation of compound upon incubation of compound 15 for 30 minutes with rat liver subcellular fractions in oxic condition in the absence of cofactor; summary of the method: as §1
Rattus norvegicus [14] = species on record: Rattus norvegicus; test: Tested for formation of compound upon incubation of compound 15 for 30 minutes with uninduced rat liver S-9 fractions in hypoxic condition in the absence of cofactor; summary of the method: as §4
Rattus norvegicus [15] = species on record: Rattus norvegicus; test: Percent inhibition of formation of compound upon incubation of 15 with phenobarbit-induced rat liver microsomal fraction in hypoxic condition in presence of pCMBA at a concentration of 0 mM; summary of the method: as §2
Rattus norvegicus [16] = species on record: Rattus norvegicus; test: Tested for formation of compound upon incubation of compound 15 for 30 minutes with rat liver subcellular fractions in oxic condition in the presence of 2-hydroxypyrimidine
Summary of the method: (§5)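 Phenobarbital-induced rat liver S-9 fraction (2 mL) with 5 mM cofactor (NADPH, NADH, benzaldehyde or 2-hydroxypyrimidine), substrate 2.5 mM final, added in methanol/water 50:50; aerobic, 30 min at 37 °C. Quenched with ice-cold methanol, proteins spun down, supernatant analysed by reverse-phase C-18 HPLC, UV 254 nm; ketone metabolite given as percent of equimolar substrate; three experiments.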

Rattus norvegicus [17] = species on record: Rattus norvegicus; test: Tested for formation of compound upon incubation of compound 15 for 30 minutes with rat liver subcellular fractions in hypoxic condition in the presence of benzaldehyde; summary of the method: as §1
Homo sapiens = species on record: Homo sapiens; test: Percent formation of compound upon incubation of 15 for 60 minutes with human P450 reductase microsomes in hypoxic condition in presence of NADPH and pCMBA at a concentration of 2 mM; summary of the method: as §3
Rattus norvegicus [18] = species on record: Rattus norvegicus; test: Percent formation of compound upon incubation of 15 with phenobarbit-induced rat liver microsomal fraction in oxic condition in presence of pCMBA at a concentration of 4 mM; summary of the method: as §2
Rattus norvegicus [19] = species on record: Rattus norvegicus; test: Percent formation of compound upon incubation of 15 with phenobarbit-induced rat liver microsomal fraction in oxic condition in presence of SKF-525A at a concentration of 4 mM; summary of the method: as §2
Rattus norvegicus [20] = species on record: Rattus norvegicus; test: Percent formation of compound upon incubation of 15 with phenobarbit-induced rat liver microsomal fraction in hypoxic condition in presence of SKF-525A at a concentration of 1 mM; summary of the method: as §2
Rattus norvegicus [21] = species on record: Rattus norvegicus; test: Percent formation of compound upon incubation of 15 with phenobarbit-induced rat liver microsomal fraction in hypoxic condition in presence of SKF-525A at a concentration of 4 mM; summary of the method: as §2
Rattus norvegicus [22] = species on record: Rattus norvegicus; test: Percent formation of compound upon incubation of 15 with phenobarbit-induced rat liver microsomal fraction in oxic condition in presence of SKF-525A at a concentration of 0 mM; summary of the method: as §2
Rattus norvegicus [23] = species on record: Rattus norvegicus; test: Percent inhibition of formation of compound upon incubation of 15 with phenobarbit-induced rat liver microsomal fraction in oxic condition in presence of pCMBA at a concentration of 1 mM; summary of the method: as §2
Rattus norvegicus [24] = species on record: Rattus norvegicus; test: Tested for formation of compound upon incubation of compound 15 for 30 minutes with rat liver cystolic fractions in hypoxic condition in the presence of NADPH; summary of the method: as §1
Rattus norvegicus [25] = species on record: Rattus norvegicus; test: Tested for formation of compound upon incubation of compound 15 for 30 minutes with rat liver subcellular fractions in oxic condition in the presence of NADPH; summary of the method: as §5
Rattus norvegicus [26] = species on record: Rattus norvegicus; test: Percent inhibition of formation of compound upon incubation of 15 with phenobarbit-induced rat liver microsomal fraction in hypoxic condition in presence of SKF-525A at a concentration of 0 mM; summary of the method: as §2
Rattus norvegicus [27] = species on record: Rattus norvegicus; test: Tested for formation of compound upon incubation of compound 15 for 30 minutes with uninduced rat liver S-9 fractions in hypoxic condition in the presence of NADPH; summary of the method: as §4

**Q.** Which Formation (Rattus norvegicus [1]) does the source give for `CCC(=O)c1ccccc1O` here?
**A.** 73%

**Q.** What about the Formation (Rattus norvegicus [2]) of the same molecule?
**A.** 2.2%

**Q.** And the Formation (Rattus norvegicus [3])?
**A.** 0.7%

**Q.** What about the inhibition (Rattus norvegicus [4]) of the same molecule?
**A.** 99%

**Q.** And the Formation (Rattus norvegicus [5])?
**A.** 93.2%

**Q.** What about the Formation (Rattus norvegicus [6]) of the same molecule?
**A.** 93%

**Q.** And the inhibition (Rattus norvegicus [7])?
**A.** 99%

**Q.** What about the Formation (Rattus norvegicus [8]) of the same molecule?
**A.** 1.7%

**Q.** What about the inhibition (Rattus norvegicus [9]) of the same molecule?
**A.** 99%

**Q.** What about the Formation (Rattus norvegicus [10]) of the same molecule?
**A.** 1.4%

**Q.** What about the Formation (Rattus norvegicus [11]) of the same molecule?
**A.** 0.5%

**Q.** And the Formation (Rattus norvegicus [12])?
**A.** 1.6%

**Q.** And the Formation (Rattus norvegicus [13])?
**A.** 0.5%

**Q.** What about the Formation (Rattus norvegicus [14]) of the same molecule?
**A.** 0.9%

**Q.** And the inhibition (Rattus norvegicus [15])?
**A.** 0%

**Q.** What about the Formation (Rattus norvegicus [16]) of the same molecule?
**A.** 0.6%

**Q.** What about the Formation (Rattus norvegicus [17]) of the same molecule?
**A.** 2%

**Q.** What about the Formation (Homo sapiens) of the same molecule?
**A.** 0.6%

**Q.** What about the Formation (Rattus norvegicus [18]) of the same molecule?
**A.** 0.7%

**Q.** What about the Formation (Rattus norvegicus [19]) of the same molecule?
**A.** 26.9%

**Q.** And the Formation (Rattus norvegicus [20])?
**A.** 54.6%

**Q.** And the Formation (Rattus norvegicus [21])?
**A.** 45%

**Q.** What about the Formation (Rattus norvegicus [22]) of the same molecule?
**A.** 44.9%

**Q.** And the inhibition (Rattus norvegicus [23])?
**A.** 99%

**Q.** What about the Formation (Rattus norvegicus [24]) of the same molecule?
**A.** 3.6%

**Q.** What about the Formation (Rattus norvegicus [25]) of the same molecule?
**A.** 80.9%

**Q.** What about the inhibition (Rattus norvegicus [26]) of the same molecule?
**A.** 0%

**Q.** And the Formation (Rattus norvegicus [27])?
**A.** 9.4%
